Among the data in ChEMBL document CHEMBL1123311, “Synthesis and antitumor and antiviral properties of 5-halo- and 5-(trifluoromethyl)-2'-deoxyuridine 3',5'-cyclic monophosphates and neutral triesters” (1986) are MIC50, IC50 and Ki/Km values, retold here.

Assay [1] has as its system Human alphaherpesvirus 2. Description: Evaluation of antiviral activity against Herpes simplex virus type 2 (HSV-2) strain 196. In kind it is functional. The gist of the method: (§1)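 Virus-induced cytopathogenicity scored in primary rabbit kidney cell cultures. Value is the minimum concentration reducing cytopathogenicity by 50%. Cytotoxicity on uninfected cells was read as the minimal concentration causing a microscopically detectable change in normal cell morphology, tested up to 400 μg/mL.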

Assay [2] relates to Human alphaherpesvirus 2. Description: Evaluation of antiviral activity against Herpes simplex virus type 2 (HSV-2) strain G. It is filed as functional. The gist of the method: as §1
The subject of assay [3] is Human alphaherpesvirus 2. The assay is described as follows: Evaluation of antiviral activity against Herpes simplex virus type 2 (HSV-2) strain Lyons. It is filed as functional. The gist of the method: as §1
Assay [4] concerns Human alphaherpesvirus 1. Description: Evaluation of antiviral activity against Herpes simplex virus type 1 (HSV-1) strain F. In kind it is functional. The gist of the method:
as §1

Assay [5] deals with Human alphaherpesvirus 1. Description: Evaluation of antiviral activity against Herpes simplex virus type 1 (HSV-1) strain McIntyre. In kind it is functional. The gist of the method: as §1
Assay [6] deals with L1210. The assay is described as follows: Evaluation of antitumor activity against mutant murine leukemia L1210 cells. In kind it is functional. The settings on record: Mus musculus, read-out: ID50 (the source's name). The gist of the method:
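Proliferation of mutant murine leukemia L1210/BdUrd cells, selected from parental L1210/0 for growth in 260 μg/mL 5-bromo-2'-deoxyuridine. Value is the dose inhibiting proliferation by 50%.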

In assay [7] the test system is L1210. Description: Evaluation of cytostatic activity by using antitumor assays against murine leukemia L1210 cells. The settings on record: Mus musculus, read-out: ID50 (the source's name). It is filed as functional.
Assay [8] relates to Vesicular stomatitis virus. Description: Evaluation of antiviral activity against Vesicular stomatitis virus. It is filed as functional. The gist of the method:
as §1

The next assay deals with Vaccinia virus. Description: Evaluation of antiviral activity against Vaccinia virus. In kind it is functional. The settings on record: Orthopoxvirus vaccinia. The gist of the method: as §1
The subject of a further assay is Raji. Description: Evaluation of antitumor activity against thymidine kinase deficient Raji cell line. The settings on record: Homo sapiens, read-out: ID50 (the source's name). In kind it is functional.
Another assay is filed under the species Homo sapiens. Description: Evaluation for antitumor activity against human lymphoblast Raji cells. The settings on record: Homo sapiens, Raji; read-out: ID50 (the source's name). It is filed as functional.
Assay [9] relates to Human alphaherpesvirus 1. Description: Evaluation of antiviral activity against Herpes simplex virus type 1 (HSV-1) strain KOS. In kind it is functional. The gist of the method:
as §1

The target of assay [10] is Thymidylate synthase (Mus musculus) (UniProt P07607). The assay is described as follows: Compound was evaluated for the inhibition of L1210 Thymidylate synthase. The gist of the method:
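Thymidylate (dTMP) synthetase inhibition measured with a partially purified extract of L1210 cells as the enzyme source.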

In brackets after ≈: the same amount, converted by molar mass.

Thymidylate synthase (Mus musculus), sequence (P07607 whole entry, looked up): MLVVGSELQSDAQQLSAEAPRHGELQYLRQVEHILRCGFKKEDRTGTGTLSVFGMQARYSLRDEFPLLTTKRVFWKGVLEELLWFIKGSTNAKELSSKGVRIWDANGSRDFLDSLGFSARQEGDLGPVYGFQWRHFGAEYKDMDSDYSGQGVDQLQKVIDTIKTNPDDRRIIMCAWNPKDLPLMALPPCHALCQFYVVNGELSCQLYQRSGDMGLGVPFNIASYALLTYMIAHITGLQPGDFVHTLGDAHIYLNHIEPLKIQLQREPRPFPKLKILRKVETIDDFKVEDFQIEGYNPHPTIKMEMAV

For `O=c1[nH]c(=O)n([C@H]2C[C@H](O)[C@@H](CO)O2)cc1F` [FLOXURIDINE], the MIC50 was 150 µg/mL (≈ 609 µM) with Human alphaherpesvirus 2 [1]; 8 µg/mL (≈ 32.5 µM) in the assay with Human alphaherpesvirus 2 [2]; 10 µg/mL (≈ 40.6 µM) with Human alphaherpesvirus 2 [3]; 8 µg/mL (≈ 32.5 µM) against Human alphaherpesvirus 1 [4]; 4 µg/mL (≈ 16.2 µM) against Human alphaherpesvirus 1 [5]; above 200 µg/mL in assay [8]. Further, the MIC50 against Vaccinia virus is 0.1 µg/mL (≈ 0.406 µM); against Human alphaherpesvirus 1 [9] it was 6 µg/mL (≈ 24.4 µM). Also, the IC50 was 1.8 µg/mL (≈ 7.31 µM) in the assay with L1210 [6], 0.02 µg/mL (≈ 0.0812 µM) in the assay on L1210 [7], 1.55 µg/mL (≈ 6.3 µM) with Raji and 0.004 µg/mL (≈ 0.0162 µM) in the assay filed under Homo sapiens.

As to `O=c1[nH]c(=O)n([C@H]2C[C@H](O)[C@@H](CO)O2)cc1I` [IDOXURIDINE], the MIC50 was 0.4 µg/mL (≈ 1.13 µM) with Human alphaherpesvirus 2 [1]; 0.2 µg/mL (≈ 0.565 µM) against Human alphaherpesvirus 2 [2]; 0.1 µg/mL (≈ 0.282 µM) against Human alphaherpesvirus 2 [3]; 0.2 µg/mL (≈ 0.565 µM) with Human alphaherpesvirus 1 [4]; 0.2 µg/mL (≈ 0.565 µM) against Human alphaherpesvirus 1 [5]; above 400 µg/mL in assay [8]. Also, the MIC50 with Vaccinia virus and against Human alphaherpesvirus 1 [9] was 0.2 µg/mL (≈ 0.565 µM) throughout. The IC50 with L1210 [6] is above 500 µg/mL; with L1210 [7], 16 µg/mL (≈ 45.2 µM); in the assay with Raji it was above 500 µg/mL; in the assay listed under Homo sapiens it was 8 µg/mL (≈ 22.6 µM).

Take `O=c1[nH]c(=O)n([C@H]2C[C@H](O)[C@@H](COP(=O)(O)O)O2)cc1/C=C/Br`: the MIC50 is above 400 µg/mL in the assay on Human alphaherpesvirus 2 [1]; 20 µg/mL (≈ 48.4 µM) with Human alphaherpesvirus 2 [2]; 100 µg/mL (≈ 242 µM) in the assay with Human alphaherpesvirus 2 [3]; 0.02 µg/mL (≈ 0.0484 µM) against Human alphaherpesvirus 1 [4]; 0.02 µg/mL (≈ 0.0484 µM) with Human alphaherpesvirus 1 [5]; above 400 µg/mL in assay [8]. The results for the MIC50 against Vaccinia virus and against Human alphaherpesvirus 1 [9] were 7 µg/mL (≈ 16.9 µM) and 0.02 µg/mL (≈ 0.0484 µM), respectively.

`O=c1[nH]c(=O)n([C@H]2C[C@H](O)[C@@H](CO)O2)cc1C(F)(F)F` [TRIFLURIDINE]: the MIC50 was 1 µg/mL (≈ 3.38 µM) in the assay with Human alphaherpesvirus 2 [1]; 0.6 µg/mL (≈ 2.03 µM) against Human alphaherpesvirus 2 [2]; 1 µg/mL (≈ 3.38 µM) against Human alphaherpesvirus 2 [3]; 0.7 µg/mL (≈ 2.36 µM) against Human alphaherpesvirus 1 [4]; 0.7 µg/mL (≈ 2.36 µM) in the assay on Human alphaherpesvirus 1 [5]; above 40 µg/mL in assay [8]. In addition, the results for the MIC50 against Vaccinia virus and against Human alphaherpesvirus 1 [9] were 0.2 µg/mL (≈ 0.675 µM) and 0.7 µg/mL (≈ 2.36 µM), respectively. Moreover, the IC50 in the assay on L1210 [6] came out at 47 µg/mL (≈ 159 µM); in the assay on L1210 [7], 0.006 µg/mL (≈ 0.0203 µM); with Raji it was 180 µg/mL (≈ 608 µM); in the assay listed under Homo sapiens, 0.15 µg/mL (≈ 0.506 µM).

With `O=c1[nH]c(=O)n([C@H]2C[C@H](O)[C@@H](CO)O2)cc1Br` [BROXURIDINE], the MIC50 in the assay on Human alphaherpesvirus 2 [1] is 0.2 µg/mL (≈ 0.651 µM); in the assay with Human alphaherpesvirus 2 [2], 0.2 µg/mL (≈ 0.651 µM); in the assay with Human alphaherpesvirus 2 [3], 0.07 µg/mL (≈ 0.228 µM); in the assay with Human alphaherpesvirus 1 [4] it was 0.2 µg/mL (≈ 0.651 µM); against Human alphaherpesvirus 1 [5], 0.2 µg/mL (≈ 0.651 µM); in assay [8], above 400 µg/mL. For the same molecule, the MIC50 against Vaccinia virus was 0.07 µg/mL (≈ 0.228 µM); against Human alphaherpesvirus 1 [9], 0.2 µg/mL (≈ 0.651 µM). Also, the IC50 in the assay with L1210 [6] was above 1000 µg/mL; in the assay on L1210 [7], 33.8 µg/mL (≈ 110 µM); in the assay on Raji, above 1000 µg/mL; in the assay listed under Homo sapiens, 17.5 µg/mL (≈ 57 µM).

As to `N.O=c1[nH]c(=O)n([C@H]2C[C@@H]3O[PH](O)(O)OC[C@H]3O2)cc1C(F)(F)F`, the MIC50 in the assay with Human alphaherpesvirus 2 [1] is 40 µg/mL; in the assay on Human alphaherpesvirus 2 [2], 10 µg/mL; in the assay with Human alphaherpesvirus 2 [3], 10 µg/mL; against Human alphaherpesvirus 1 [4], 20 µg/mL; against Human alphaherpesvirus 1 [5], 10 µg/mL; in [8], above 400 µg/mL. In addition, the MIC50 with Vaccinia virus turned out to be 0.4 µg/mL; with Human alphaherpesvirus 1 [9] it was 10 µg/mL. Further, the IC50 in the assay with L1210 [6] is 22 µg/mL; in the assay on L1210 [7] it was 0.116 µg/mL; with Raji it was at least 500 µg/mL; in the assay listed under Homo sapiens, 1.81 µg/mL. In assay [10], this molecule yielded a Ki/Km of 30.4.
